Measured values reported in ChEMBL document CHEMBL3271984, “Antifungal activity of 4-substituted crotonic acid esters” (1976).
Converted amounts (≈) assume the structure as drawn. The source made the active and inactive calls. No cut-off for these calls is given here.

Legend:
Mucor mucedo [1] = experiment: Antifungal activity against Mucor mucedo ATCC 7941 incubated for 20 hrs; format: functional, organism-based
[2] = system: Trichophyton mentagrophytes; experiment: Antifungal activity against Trichophyton mentagrophytes ATCC 9129 incubated for 5 days; format: functional, organism-based
Candida albicans [3] = experiment: Antifungal activity against Candida albicans ATCC 10231 incubated for 20 hrs; format: functional, organism-based
Aspergillus niger [4] = experiment: Antifungal activity against Aspergillus niger ATCC 1004 incubated for 5 days; format: functional, organism-based
Candida albicans [5] = experiment: Antifungal activity against Candida albicans ATCC 10231 assessed as growth inhibition at pH 5.6 incubated for 20 hrs in absence of 10% beef serum; format: functional; conditions: ATCC 10231, 20 h, read-out: MIC100
Outline: (§1)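 Agar dilution in Sabouraud dextrose agar at pH 5.6 or 7.0, with or without 10% beef serum. C. albicans and M. mucedo were incubated 20 h at 37°; A. niger and T. mentagrophytes 5 days at 28°. The value is the minimal µg/ml giving 100% inhibition. Steps were 1 µg/ml up to 10, 2 up to 20, then 10 up to 100 µg/ml maximum.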

Candida albicans [6] = experiment: Antifungal activity against Candida albicans ATCC 10231 assessed as growth inhibition at pH 7 incubated for 20 hrs in absence of 10% beef serum; format: functional; conditions: ATCC 10231, 20 h, read-out: MIC100; outline: as §1
Aspergillus niger [7] = experiment: Antifungal activity against Aspergillus niger ATCC 1004 assessed as growth inhibition at pH 7 incubated for 5 days in absence of 10% beef serum; format: functional; conditions: for MIC: ATCC 1004, 120 h, read-out: MIC100; outline: as §1
Aspergillus niger [8] = experiment: Antifungal activity against Aspergillus niger ATCC 1004 assessed as growth inhibition at pH 7 incubated for 5 days in presence of 10% beef serum; format: functional; conditions: for MIC: ATCC 1004, 120 h, read-out: MIC100; outline: as §1
Aspergillus niger [9] = experiment: Antifungal activity against Aspergillus niger ATCC 1004 assessed as growth inhibition at pH 5.6 incubated for 5 days in presence of 10% beef serum; format: functional; conditions: for MIC: ATCC 1004, 120 h, read-out: MIC100; outline: as §1
Mucor mucedo [10] = experiment: Antifungal activity against Mucor mucedo ATCC 7941 assessed as growth inhibition at pH 5.6 incubated for 20 hrs in absence of 10% beef serum; format: functional; conditions: ATCC 7941, 20 h, read-out: MIC100; outline: as §1
[11] = system: Trichophyton mentagrophytes; experiment: Antifungal activity against Trichophyton mentagrophytes ATCC 9129 assessed as growth inhibition at pH 5.6 incubated for 5 days in absence of 10% beef serum; format: functional; conditions: ATCC 9129, 120 h, read-out: MIC100; outline: as §1
Candida albicans [12] = experiment: Antifungal activity against Candida albicans ATCC 10231 assessed as growth inhibition at pH 7 incubated for 20 hrs in presence of 10% beef serum; format: functional; conditions: ATCC 10231, 20 h, read-out: MIC100; outline: as §1
[13] = system: Trichophyton mentagrophytes; experiment: Antifungal activity against Trichophyton mentagrophytes ATCC 9129 assessed as growth inhibition at pH 7 incubated for 5 days in absence of 10% beef serum; format: functional; conditions: ATCC 9129, 120 h, read-out: MIC100; outline: as §1
[14] = system: Trichophyton mentagrophytes; experiment: Antifungal activity against Trichophyton mentagrophytes ATCC 9129 assessed as growth inhibition at pH 7 incubated for 5 days in presence of 10% beef serum; format: functional; conditions: ATCC 9129, 120 h, read-out: MIC100; outline: as §1
Mucor mucedo [15] = experiment: Antifungal activity against Mucor mucedo ATCC 7941 assessed as growth inhibition at pH 5.6 incubated for 20 hrs in presence of 10% beef serum; format: functional; conditions: ATCC 7941, 20 h, read-out: MIC100; outline: as §1
Mucor mucedo [16] = experiment: Antifungal activity against Mucor mucedo ATCC 7941 assessed as growth inhibition at pH 7 incubated for 20 hrs in absence of 10% beef serum; format: functional; conditions: ATCC 7941, 20 h, read-out: MIC100; outline: as §1
Candida albicans [17] = experiment: Antifungal activity against Candida albicans ATCC 10231 assessed as growth inhibition at pH 5.6 incubated for 20 hrs in presence of 10% beef serum; format: functional; conditions: ATCC 10231, 20 h, read-out: MIC100; outline: as §1
Aspergillus niger [18] = experiment: Antifungal activity against Aspergillus niger ATCC 1004 assessed as growth inhibition at pH 5.6 incubated for 5 days in absence of 10% beef serum; format: functional; conditions: for MIC: ATCC 1004, 120 h, read-out: MIC100; outline: as §1
[19] = system: Trichophyton mentagrophytes; experiment: Antifungal activity against Trichophyton mentagrophytes ATCC 9129 assessed as growth inhibition at pH 5.6 incubated for 5 days in presence of 10% beef serum; format: functional; conditions: ATCC 9129, 120 h, read-out: MIC100; outline: as §1
Mucor mucedo [20] = experiment: Antifungal activity against Mucor mucedo ATCC 7941 assessed as growth inhibition at pH 7 incubated for 20 hrs in presence of 10% beef serum; format: functional; conditions: ATCC 7941, 20 h, read-out: MIC100; outline: as §1

Structure (SMILES)	Activity (Mucor mucedo [1])	Activity [2]	Activity (Candida albicans [3])	Activity (Aspergillus niger [4])	MIC (Candida albicans [5])	MIC (Candida albicans [6])	MIC (Aspergillus niger [7])	MIC (Aspergillus niger [8])	MIC (Aspergillus niger [9])	MIC (Mucor mucedo [10])	MIC [11]	MIC (Candida albicans [12])	MIC [13]	MIC [14]	MIC (Mucor mucedo [15])	MIC (Mucor mucedo [16])	MIC (Candida albicans [17])	MIC (Aspergillus niger [18])	MIC [19]	MIC (Mucor mucedo [20])	also measured
C/C=C/C(=O)OC	inactive	inactive	inactive	inactive																	
C/C=C/C(=O)OCCCCC	inactive	inactive	inactive	inactive																	
CCOC(=O)/C=C/CBr					20 µg/mL (≈ 104 µM)	30 µg/mL (≈ 155 µM)	70 µg/mL (≈ 363 µM)	80 µg/mL	90 µg/mL	5 µg/mL (≈ 25.9 µM)	< 1 µg/mL	40 µg/mL	2 µg/mL (≈ 10.4 µM)	4 µg/mL	7 µg/mL	6 µg/mL (≈ 31.1 µM)	30 µg/mL	80 µg/mL (≈ 414 µM)	2 µg/mL	7 µg/mL	
CCCCOC(=O)/C=C/CI					10 µg/mL (≈ 37.3 µM)	12 µg/mL (≈ 44.8 µM)	20 µg/mL (≈ 74.6 µM)	70 µg/mL	70 µg/mL	2 µg/mL (≈ 7.46 µM)	< 1 µg/mL	30 µg/mL	< 1 µg/mL	7 µg/mL	5 µg/mL	4 µg/mL (≈ 14.9 µM)	20 µg/mL	30 µg/mL (≈ 112 µM)	3 µg/mL	7 µg/mL	
CCCCCOC(=O)/C=C/CBr					20 µg/mL (≈ 85.1 µM)	30 µg/mL (≈ 128 µM)	70 µg/mL (≈ 298 µM)			3 µg/mL (≈ 12.8 µM)	< 1 µg/mL	50 µg/mL	2 µg/mL (≈ 8.51 µM)	10 µg/mL	14 µg/mL	14 µg/mL (≈ 59.5 µM)	50 µg/mL	70 µg/mL (≈ 298 µM)	4 µg/mL	30 µg/mL	MIC100 (Aspergillus niger [8]): inactive; MIC100 (Aspergillus niger [9]): inactive
CCCOC(=O)/C=C/CI					10 µg/mL (≈ 39.4 µM)	12 µg/mL (≈ 47.2 µM)	30 µg/mL (≈ 118 µM)	60 µg/mL	60 µg/mL	2 µg/mL (≈ 7.87 µM)	< 1 µg/mL	20 µg/mL	2 µg/mL (≈ 7.87 µM)	7 µg/mL	5 µg/mL	3 µg/mL (≈ 11.8 µM)	16 µg/mL	30 µg/mL (≈ 118 µM)	3 µg/mL	6 µg/mL	
C/C=C/C(=O)OCC	inactive	inactive	inactive	inactive																	
C/C=C/C(=O)OCCCCCC	inactive	inactive	inactive	inactive																	
CCCCCCOC(=O)/C=C/CBr					20 µg/mL (≈ 80.3 µM)	20 µg/mL (≈ 80.3 µM)				14 µg/mL (≈ 56.2 µM)	< 1 µg/mL	90 µg/mL	4 µg/mL (≈ 16.1 µM)	30 µg/mL	40 µg/mL	16 µg/mL (≈ 64.2 µM)	70 µg/mL		14 µg/mL	50 µg/mL	MIC100 (Aspergillus niger [7]): inactive; MIC100 (Aspergillus niger [8]): inactive; MIC100 (Aspergillus niger [9]): inactive; MIC100 (Aspergillus niger [18]): inactive
C/C=C/C(=O)OCCC	inactive	inactive	inactive	inactive																	
CC1/C=C/C=C/C=C/C=C/C=C/C=C/C=C/C(OC2O[C@H](C)[C@@H](O)[C@H](N)[C@@H]2O)CC(O)C(C(=O)O)C(O)CC(=O)CC(O)CC(O)CC(O)CC(=O)CCCC(=O)CC(=O)OC1C(C)CC(C)C(O)CC(=O)c1ccc(N)cc1 (stereo partly specified)					< 1 µg/mL	< 1 µg/mL	5 µg/mL (≈ 4.51 µM)	7 µg/mL	5 µg/mL	< 1 µg/mL	< 1 µg/mL	2 µg/mL	3 µg/mL (≈ 2.7 µM)	9 µg/mL	< 1 µg/mL	< 1 µg/mL	< 1 µg/mL	2 µg/mL (≈ 1.8 µM)	< 1 µg/mL	< 1 µg/mL	
